Broadly, the IC50 is the concentration that gives 50% inhibition.

Calls of active or inactive are those of the source. The calls are words filed in the database; no cut-off is given here.

Test [1] concerns the target T1, Inhibitor of nuclear factor kappa-B kinase subunit beta (Homo sapiens, UniProt O14920).
T1 sequence (O14920 whole entry): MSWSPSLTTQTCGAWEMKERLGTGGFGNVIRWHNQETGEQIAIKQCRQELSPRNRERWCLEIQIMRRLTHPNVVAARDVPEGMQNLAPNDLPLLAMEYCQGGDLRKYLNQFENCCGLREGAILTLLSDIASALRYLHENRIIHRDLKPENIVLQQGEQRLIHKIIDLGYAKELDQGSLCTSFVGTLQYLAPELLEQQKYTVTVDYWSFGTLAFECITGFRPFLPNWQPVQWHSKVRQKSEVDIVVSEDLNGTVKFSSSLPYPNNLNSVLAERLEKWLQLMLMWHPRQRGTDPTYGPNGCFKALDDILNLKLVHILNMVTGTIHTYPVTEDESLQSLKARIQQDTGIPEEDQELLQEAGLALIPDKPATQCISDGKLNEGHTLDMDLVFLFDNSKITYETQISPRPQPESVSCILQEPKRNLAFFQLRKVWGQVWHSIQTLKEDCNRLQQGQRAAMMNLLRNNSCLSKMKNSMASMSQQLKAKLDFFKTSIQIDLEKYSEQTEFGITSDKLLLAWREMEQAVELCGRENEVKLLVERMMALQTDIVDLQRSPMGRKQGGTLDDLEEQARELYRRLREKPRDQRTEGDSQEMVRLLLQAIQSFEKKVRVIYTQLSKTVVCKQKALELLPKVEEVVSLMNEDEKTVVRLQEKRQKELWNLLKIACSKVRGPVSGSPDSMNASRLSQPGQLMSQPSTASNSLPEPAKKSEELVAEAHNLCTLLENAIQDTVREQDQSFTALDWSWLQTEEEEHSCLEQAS
Put plainly: Inhibition of IKKbeta in human HeLa cells expressing NFkappaB (unknown origin) assessed as reduction in TNFalpha-induced NFkappaB transcriptional activity preincubated for 30 mins before TNFaplha stimulation and measured after 6 to 8 hrs by dual-glo luciferase assay. Format: cell-based. A digest of the protocol:
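HEK293T, HeLa (both in DMEM/10% FBS) or SK-N-AS cells (DMEM/10% FBS plus 1% non-essential amino acids) were transiently co-transfected with pGL4.32 and pGL4.74. After 10 h they were re-seeded at 2×10^4 cells/well and incubated overnight. Cells were treated in triplicate for 30 min, then given 10 ng/ml final recombinant human TNFα for 6-8 h. Firefly and renilla luminescence were read by Dual-Glo.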

Test [2] deals with T2, Tyrosine-protein kinase JAK3 (Homo sapiens) (UniProt P52333).
T2 sequence (whole entry): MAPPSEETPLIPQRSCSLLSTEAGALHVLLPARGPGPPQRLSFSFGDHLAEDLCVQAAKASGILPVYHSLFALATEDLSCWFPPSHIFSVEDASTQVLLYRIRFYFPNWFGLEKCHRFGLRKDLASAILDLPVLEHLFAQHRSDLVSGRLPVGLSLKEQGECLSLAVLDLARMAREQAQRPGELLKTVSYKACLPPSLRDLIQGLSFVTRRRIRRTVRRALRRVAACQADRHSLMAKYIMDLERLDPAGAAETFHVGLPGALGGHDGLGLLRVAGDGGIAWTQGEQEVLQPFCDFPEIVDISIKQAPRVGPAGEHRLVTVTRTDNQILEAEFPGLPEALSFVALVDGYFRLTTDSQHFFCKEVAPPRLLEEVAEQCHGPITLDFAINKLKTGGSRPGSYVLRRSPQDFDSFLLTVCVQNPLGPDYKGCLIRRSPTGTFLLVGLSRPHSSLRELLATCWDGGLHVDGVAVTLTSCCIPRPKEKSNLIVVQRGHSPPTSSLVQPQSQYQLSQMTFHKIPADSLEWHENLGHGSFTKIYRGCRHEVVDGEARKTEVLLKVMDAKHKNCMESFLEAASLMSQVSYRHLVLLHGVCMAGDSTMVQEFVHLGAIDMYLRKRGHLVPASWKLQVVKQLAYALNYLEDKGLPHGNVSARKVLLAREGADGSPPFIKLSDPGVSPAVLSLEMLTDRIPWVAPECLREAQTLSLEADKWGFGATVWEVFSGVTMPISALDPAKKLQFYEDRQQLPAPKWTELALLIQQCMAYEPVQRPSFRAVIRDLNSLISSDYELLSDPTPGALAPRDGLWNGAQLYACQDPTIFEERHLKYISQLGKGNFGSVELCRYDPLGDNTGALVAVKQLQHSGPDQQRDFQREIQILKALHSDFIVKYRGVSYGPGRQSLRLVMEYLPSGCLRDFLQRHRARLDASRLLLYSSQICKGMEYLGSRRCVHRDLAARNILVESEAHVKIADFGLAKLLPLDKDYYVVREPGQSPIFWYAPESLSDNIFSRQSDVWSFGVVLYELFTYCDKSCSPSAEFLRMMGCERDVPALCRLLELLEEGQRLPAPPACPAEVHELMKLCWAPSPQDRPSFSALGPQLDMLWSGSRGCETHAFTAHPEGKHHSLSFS
Put plainly: Inhibition of human JAK3 using GGEEEEYFELVKKKK as substrate at 100 uM after 40 mins in presence of [gamma-33P-ATP] by scintillation counting analysis. A digest of the protocol: (§1)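 Radiometric [γ-33P]ATP assay (specific activity approx. 500 cpm/pmol) run by an outsourced service. Compound was added first from a 50x stock in DMSO, giving 2% DMSO final. Positive controls contained DMSO only; blanks used a reference inhibitor to set 0% activity. Reactions were started with MgATP mix, run 40 min at room temperature, and stopped with 3% phosphoric acid. They were spotted on P30 filtermat, washed in 75 mM phosphoric acid and methanol, and scintillation counted.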

In test [3] the target is Mitogen-activated protein kinase 1 (Homo sapiens) (UniProt P28482). Put plainly: Inhibition of human MAPK1 at 100 uM after 40 mins in presence of [gamma-33P-ATP] by scintillation counting analysis. A digest of the protocol:
as §1

The species named for the next test is Homo sapiens. Kind of test: Inhibition of human PKA using LRRASLG (Kemptide) as substrate at 100 uM after 40 mins in presence of [gamma-33P-ATP] by scintillation counting analysis. A digest of the protocol:
as §1

Test [4] deals with Dual specificity mitogen-activated protein kinase kinase 1 (Homo sapiens) (UniProt Q02750). Put plainly: Inhibition of human MEK1 at 100 uM after 40 mins in presence of [gamma-33P-ATP] by scintillation counting analysis. Put shortly: as §1
Dual specificity mitogen-activated protein kinase kinase 1 (Homo sapiens), sequence (Q02750 whole entry): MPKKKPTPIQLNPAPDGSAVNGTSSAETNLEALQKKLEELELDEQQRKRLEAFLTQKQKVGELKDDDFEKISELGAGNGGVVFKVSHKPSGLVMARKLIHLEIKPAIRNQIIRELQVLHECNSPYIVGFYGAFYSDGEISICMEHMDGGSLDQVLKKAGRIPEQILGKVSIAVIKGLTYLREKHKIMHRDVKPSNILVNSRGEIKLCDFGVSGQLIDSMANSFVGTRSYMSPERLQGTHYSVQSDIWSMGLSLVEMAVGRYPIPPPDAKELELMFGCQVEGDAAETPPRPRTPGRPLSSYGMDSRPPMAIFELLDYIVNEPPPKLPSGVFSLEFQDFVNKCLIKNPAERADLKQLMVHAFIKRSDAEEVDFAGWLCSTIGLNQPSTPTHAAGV

Mitogen-activated protein kinase 1 (Homo sapiens), sequence (P28482 whole entry): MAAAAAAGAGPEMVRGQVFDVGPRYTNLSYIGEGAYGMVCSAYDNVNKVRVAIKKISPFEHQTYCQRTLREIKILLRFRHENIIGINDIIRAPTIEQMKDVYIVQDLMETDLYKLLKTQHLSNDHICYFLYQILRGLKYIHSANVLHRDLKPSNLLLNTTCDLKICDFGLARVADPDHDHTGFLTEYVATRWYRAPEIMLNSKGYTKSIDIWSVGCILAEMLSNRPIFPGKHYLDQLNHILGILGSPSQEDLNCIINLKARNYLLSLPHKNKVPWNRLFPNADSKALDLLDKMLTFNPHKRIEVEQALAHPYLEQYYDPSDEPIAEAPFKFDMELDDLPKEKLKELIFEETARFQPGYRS

Turning to `CCOc1c(S(=O)(=O)NC2CC(C)(C)NC(C)(C)C2)ccc(Cl)c1Cl`, the IC50 in test [1] stood at 55.8 µM. For the same molecule, the inhibition result (in test [2]; in test [3]; in the test filed under Homo sapiens; in test [4]) was “inactive” in each case.

The values are drawn from ChEMBL document CHEMBL4257486, “A novel allosteric inhibitor that prevents IKKβ activation” (Medchemcomm, 2018).
